# Measured values as given in ChEMBL document CHEMBL1138867, “Design, synthesis, potency, and cytoselectivity of anticancer agents derived by parallel synthesis from alpha-aminosuberic acid” (J Med Chem, 2006).
# How the values were obtained:
# MM96L [1] = test: Induction of histone H4 acetylation in human MM96L cells; assay type: functional, cell-based
# Method in brief: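 MM96L melanoma cells were exposed for 8 h to 0.05, 0.5 or 5 µg/mL compound, with DMSO vehicle and untreated controls. Histones were extracted and resolved by TAU gel electrophoresis to separate non-, mono-, di-, tri- and tetra-acetylated histone H4.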
# NFF [2] = test: Antiproliferative activity against human NFF cells; assay type: functional, cell-based
# Method in brief: (§1)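 Cells cultured in RPMI 1640 with 10% heat-inactivated FCS, 3 mM HEPES, 5% CO2, 37 °C; NFF are primary neonatal foreskin fibroblasts. Cells were seeded at 5 × 10^3/well and left to adhere overnight. They were exposed to compound for 24 h, then the medium was replaced and cells grown a further 72 h. Survival was read by SRB staining at 564 nm, giving IC50.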
# MM96L [3] = test: Antiproliferative activity against human MM96L cells; assay type: functional, cell-based; method in brief: as §1
# [4] = Antiproliferative activity against human MM229 cells; assay type: functional, cell-based; method in brief: as §1
# [5] = Antiproliferative activity against human MM329 cells; assay type: functional, cell-based; method in brief: as §1
# [6] = Antiproliferative activity against human MM470 cells; assay type: functional, cell-based; method in brief: as §1
# [7] = Antiproliferative activity against human MM604 cells; assay type: functional, cell-based; method in brief: as §1
# [8] = Antiproliferative activity against human Mel RM cells; assay type: functional, cell-based; method in brief: as §1
# [9] = Antiproliferative activity against human Mel FH cells; assay type: functional, cell-based; method in brief: as §1
# SK-MEL-28 = test: Antiproliferative activity against human SK-Mel-28 cells; assay type: functional, cell-based; method in brief: as §1
# DO4 = test: Antiproliferative activity against human DO4 cells; assay type: functional, cell-based; method in brief: as §1
# [10] = Antiproliferative activity against human D14 cells; assay type: functional, cell-based; method in brief: as §1
# [11] = Antiproliferative activity against human D11 cells; assay type: functional, cell-based; method in brief: as §1
# [12] = Antiproliferative activity against human D17 cells; assay type: functional, cell-based; method in brief: as §1
# [13] = Antiproliferative activity against human LSP M2 cells; assay type: functional, cell-based; method in brief: as §1
# [14] = Antiproliferative activity against human AF6 cells; assay type: functional, cell-based; method in brief: as §1
# [15] = Antiproliferative activity against human AO7 RM cells; assay type: functional, cell-based; method in brief: as §1
# A2058 = test: Antiproliferative activity against human A2058 cells; assay type: functional, cell-based; method in brief: as §1
# HeLa = test: Antiproliferative activity against human HeLa cells; assay type: functional, cell-based; method in brief: as §1
# NFF [16] = test: Selectivity index, IC50 for MM229 over IC50 for NFF cells; assay type: functional, Homo sapiens
# Method in brief: (§2)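 Selectivity index: IC50 for normal neonatal foreskin fibroblasts (NFF) relative to IC50 for each cancer line, both from the same survival assay. Cells grown in RPMI 1640 with 10% heat-inactivated FCS at 37 °C and 5% CO2, plated at 5 × 10^3 cells/well and left to adhere overnight. Compound exposure 24 h, then removed and cells regrown 72 h in fresh medium. Fixed with methylated spirits, stained with sulforhodamine B, read at 564 nm.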
# NFF [17] = test: Selectivity index, IC50 for MM329 over IC50 for NFF cells; assay type: functional, Homo sapiens; method in brief: as §2
# NFF [18] = test: Selectivity index, IC50 for MM470 over IC50 for NFF cells; assay type: functional, Homo sapiens; method in brief: as §2
# NFF [19] = test: Selectivity index, IC50 for MM604 over IC50 for NFF cells; assay type: functional, Homo sapiens; method in brief: as §2
# NFF [20] = test: Selectivity index, IC50 for Mel RM over IC50 for NFF cells; assay type: functional, Homo sapiens; method in brief: as §2
# NFF [21] = test: Selectivity index, IC50 for Mel FH over IC50 for NFF cells; assay type: functional, Homo sapiens; method in brief: as §2
# NFF [22] = test: Selectivity index, IC50 for DO4 over IC50 for NFF cells; assay type: functional, Homo sapiens
# NFF [23] = test: Selectivity index, IC50 for D14 over IC50 for NFF cells; assay type: functional, Homo sapiens
# NFF [24] = test: Selectivity index, IC50 for D11 over IC50 for NFF cells; assay type: functional, Homo sapiens
# NFF [25] = test: Selectivity index, IC50 for D17 over IC50 for NFF cells; assay type: functional, Homo sapiens
# NFF [26] = test: Selectivity index, IC50 for LSP M2 over IC50 for NFF cells; assay type: functional, Homo sapiens; method in brief: as §2
# NFF [27] = test: Selectivity index, IC50 for AF6 over IC50 for NFF cells; assay type: functional, Homo sapiens
# NFF [28] = test: Selectivity index, IC50 for AO7 RM over IC50 for NFF cells; assay type: functional, Homo sapiens
# NFF [29] = test: Selectivity index, IC50 for A2058 over IC50 for NFF cells; assay type: functional, Homo sapiens
# NFF [30] = test: Selectivity index, IC50 for HeLa over IC50 for NFF cells; assay type: functional, Homo sapiens
smiles,measurement,setting,value
CN(C)c1ccc(C(=O)NC(CCCCCC(=O)NO)C(=O)NCc2ccccc2)cc1 (centres undefined),Activity,MM96L [1],Dose-dependent effect
same,IC50,NFF [2],870 nM
same,IC50,MM96L [3],130 nM
same,IC50,[4],600 nM
same,IC50,[5],60 nM
same,IC50,[6],90 nM
same,IC50,[7],10 nM
same,IC50,[8],950 nM
same,IC50,[9],80 nM
same,IC50,SK-MEL-28,60 nM
same,IC50,DO4,120 nM
same,IC50,[10],260 nM
same,IC50,[11],300 nM
same,IC50,[12],60 nM
same,IC50,[13],450 nM
same,IC50,[14],300 nM
same,IC50,[15],180 nM
same,IC50,A2058,100 nM
same,IC50,HeLa,90 nM
same,Ratio IC50,NFF [16],1.5
same,Ratio IC50,NFF [17],14.5
same,Ratio IC50,NFF [18],9.7
same,Ratio IC50,NFF [19],87
same,Ratio IC50,NFF [20],0.9
same,Ratio IC50,NFF [21],10.9
same,Ratio IC50,NFF [22],7.3
same,Ratio IC50,NFF [23],3.3
same,Ratio IC50,NFF [24],2.9
same,Ratio IC50,NFF [25],14.5
same,Ratio IC50,NFF [26],1.9
same,Ratio IC50,NFF [27],2.9
same,Ratio IC50,NFF [28],4.8
same,Ratio IC50,NFF [29],8.7
same,Ratio IC50,NFF [30],9.7
